Tests used:
[1] = target: GABA-A receptor; anion channel; assay: In vitro inhibition of [3H]diazepam binding to rat GABA-A benzodiazepine receptor; format: protein-complex assay
[2] = Lethal dose tested in mice by oral administration; format: toxicity, organism-based; settings: mouse, in vivo
[3] = test system: Mus musculus; assay: Antianxiety activity, by anti-pentylenetetrazole test carried out on 50-54 day old mice (po); format: functional
How it was run: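 Oral dosing to male CF-1 mice aged 50–54 days, using a modification of the Everett and Richards method. Metrazole was given iv at 70 mg/kg as the convulsant challenge.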

[4] = test system: Mus musculus; assay: Antianxiety activity, by rotarod test carried out on 50-54 day old mice (po); format: functional
[5] = test system: Mus musculus; assay: Antianxiety activity, by inclined screen procedure carried out on 50-54 day old mice(po); format: functional

| Structure (SMILES) | IC50 [1] [nM] | LD50 [2] [mg/kg] | ED50 [3] [mg/kg] | ED50 [4] [mg/kg] | ED50 [5] [mg/kg] |
| --- | --- | --- | --- | --- | --- |
| c1ccc(C2=NCc3n[nH]nc3-c3ccccc32)cc1 | 420 | 775 | > 100 | – | – |
| Clc1ccccc1C1=NCc2n[nH]nc2-c2ccccc21 | 5.2 | 900 | > 100 | – | – |
| Clc1ccc2c(c1)C(c1ccccc1)=NCc1n[nH]nc1-2 | 11 | > 1000 | 4.2 | 26 | > 400 |
| Clc1ccc2c(c1)C(c1ccccc1Cl)=NCc1n[nH]nc1-2 | 0.76 | > 1000 | 2.6 | 57 | > 400 |
| Fc1ccccc1C1=NCc2n[nH]nc2-c2ccc(Cl)cc21 | 0.76 | > 1000 | 2.1 | 48 | 302 |
| CN1C(=O)CN=C(c2ccccc2)c2cc(Cl)ccc21 [DIAZEPAM] | – | – | 1.4 | 2.6 | 25 |

— ChEMBL document CHEMBL1122343, “2-Benzazepines. 4. [1,2,3]Triazolo[4,5-d][2]benzazepines and dibenzo[c,f][1,2,3]triazolo[3,4-a]azepines: synthesis and evaluation as central nervous system agents” (J Med Chem, 1983)
